Measurements as given in ChEMBL document CHEMBL4014309, “Development of an Acrylate Derivative Targeting the NLRP3 Inflammasome for the Treatment of Inflammatory Bowel Disease” (J Med Chem, 2017).
The source made the active and inactive calls. No cut-off for these calls is given here.

Legend:
[1] = molecular target: NACHT, LRR and PYD domains-containing protein 3 (Mus musculus) (UniProt Q8R4B8); experiment: Inhibition of NLRP3 inflammasome in LPS-primed C57BL/6 mouse bone marrow derived macrophages assessed as reduction in ATP-induced pyroptosis at 100 to 250 nM preincubated for 1 hr followed by stimulation with ATP measured after 30 mins by LDH release assay
Sequence of NACHT, LRR and PYD domains-containing protein 3 (Mus musculus) (Q8R4B8 whole entry, the tested form may be a part): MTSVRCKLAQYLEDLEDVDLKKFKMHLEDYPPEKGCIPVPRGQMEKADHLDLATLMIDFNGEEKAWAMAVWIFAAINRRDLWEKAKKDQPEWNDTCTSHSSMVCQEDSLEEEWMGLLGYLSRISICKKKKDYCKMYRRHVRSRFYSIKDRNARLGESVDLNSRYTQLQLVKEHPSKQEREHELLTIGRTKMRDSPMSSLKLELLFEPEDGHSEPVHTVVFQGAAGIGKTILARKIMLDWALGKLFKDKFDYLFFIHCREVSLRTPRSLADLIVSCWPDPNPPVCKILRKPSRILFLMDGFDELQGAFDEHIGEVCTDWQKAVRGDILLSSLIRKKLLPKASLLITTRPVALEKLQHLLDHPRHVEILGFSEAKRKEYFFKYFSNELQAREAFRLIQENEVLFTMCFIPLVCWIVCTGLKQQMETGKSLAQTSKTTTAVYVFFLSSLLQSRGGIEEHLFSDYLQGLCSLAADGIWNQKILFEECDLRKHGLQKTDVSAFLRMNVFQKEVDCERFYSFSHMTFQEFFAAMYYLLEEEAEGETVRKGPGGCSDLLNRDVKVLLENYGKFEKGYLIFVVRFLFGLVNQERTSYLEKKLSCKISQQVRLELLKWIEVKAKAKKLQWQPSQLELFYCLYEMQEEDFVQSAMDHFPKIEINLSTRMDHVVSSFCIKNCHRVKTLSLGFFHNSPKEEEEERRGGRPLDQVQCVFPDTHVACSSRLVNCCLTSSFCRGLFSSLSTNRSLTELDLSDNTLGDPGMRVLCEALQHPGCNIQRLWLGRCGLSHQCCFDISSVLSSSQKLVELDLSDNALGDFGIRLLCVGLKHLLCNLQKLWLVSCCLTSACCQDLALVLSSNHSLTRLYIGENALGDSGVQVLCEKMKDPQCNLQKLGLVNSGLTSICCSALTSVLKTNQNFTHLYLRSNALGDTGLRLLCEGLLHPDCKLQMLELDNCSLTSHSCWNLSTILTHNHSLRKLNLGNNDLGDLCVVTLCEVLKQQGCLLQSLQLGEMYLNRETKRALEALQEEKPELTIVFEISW
In short: (§1)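 Bone marrow macrophages from C57BL/6 mice, differentiated with 20% L-cell medium, primed with LPS (1 µg/mL, 3 h). Test agent or vehicle was added for 1 h, then ATP (5 mM, 30 min) or nigericin (10 µM, 30 min). IL-1β in the medium was measured by ELISA. LDH in the medium was measured colorimetrically as % of total cellular LDH.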

[2] = molecular target: NACHT, LRR and PYD domains-containing protein 3 (Mus musculus) (UniProt Q8R4B8); experiment: Inhibition of NLRP3 inflammasome in LPS-primed C57BL/6 mouse bone marrow derived macrophages assessed as reduction in nigericin-induced pyroptosis at 100 to 250 nM preincubated for 1 hr followed by […] measured after 30 mins by LDH release assay; in short: as §1
[3] = molecular target: NACHT, LRR and PYD domains-containing protein 3 (Mus musculus) (UniProt Q8R4B8); experiment: Inhibition of NLRP3 inflammasome in LPS-primed C57BL/6 mouse bone marrow derived macrophages assessed as reduction in ATP-induced IL-1beta production at 10 to 250 nM preincubated for 1 hr followed by stimulation with ATP measured after 30 mins by ELISA
In short: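 C57BL/6 bone marrow macrophages, differentiated with 20% L-cell medium, were primed with LPS (1 µg/mL, 3 h). They were then exposed to compound or vehicle for 1 h and stimulated with ATP (5 mM, 30 min). IL-1β released into the medium was measured by ELISA.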

[4] = molecular target: NACHT, LRR and PYD domains-containing protein 3 (Mus musculus) (UniProt Q8R4B8); experiment: Inhibition of NLRP3 inflammasome in LPS-primed C57BL/6 mouse bone marrow derived macrophages assessed as reduction in nigericin-induced IL-1beta production at 10 to 250 nM preincubated for 1 hr followed by stimulation with nigericin measured after 30 mins by ELISA; in short: as §1
Rattus norvegicus [5] = experiment: (§2) Antiinflammatory activity in DNBS-induced Sprague-Dawley rat colitis model assessed as body weight recovery at 1 mg/kg/day, ig administered as methylcellulose suspension for 6 days simulatneously with 6 days of DNBS-challenge measured daily during compound dosing; type: functional, organism-based
In short: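 Colitis was induced with intrarectal DNBS (15 mg in 0.25 mL 50% ethanol). Intragastric treatment ran 6 days from the day of induction: 1 mg/kg/day in 1% methylcellulose, or 12.5–50 mg/kg/day in olive oil. Body weight change (g) was recorded at the end of treatment, mean ± SEM, n = 10.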

Rattus norvegicus [6] = experiment: as §2, with “reduction in DNBS-induced spleen” for “body”, “increase by measuring increase in spleen weight” for “recovery”, “dosing (reference value: 39.3%)” for “dosing”; type: functional; set-up: scale not given: the % may be the effect or the level left
In short: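 Spleen weight was used as an index of systemic inflammation. Rats had intrarectal DNBS (15 mg/0.25 mL 50% ethanol) and 6 days of intragastric dosing: 1 mg/kg/day in 1% methylcellulose, or 12.5–50 mg/kg/day in 0.2 mL olive oil. The spleen was weighed at sacrifice and expressed as percent increase versus control, n = 10.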

Rattus norvegicus [7] = experiment: Antiinflammatory activity in DNBS-induced Sprague-Dawley rat colitis model assessed as DNBS-induced macroscopic damage score at 1 mg/kg/day, ig for 6 days simulatneously with 6 days of DNBS-challenge (reference value: 8.6 +/- 0.6); type: functional
In short: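 After intrarectal DNBS (15 mg/0.25 mL 50% ethanol), dosing was intragastric for 6 days (0.2 mL olive oil; 1 mg/kg/day dose in 1% methylcellulose). The whole excised colon was scored for macroscopic damage on a 0–6 point scale by two blinded observers. Values are mean ± SEM, n = 10.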

Rattus norvegicus [8] = experiment: Anti-inflammatory activity in DNBS-induced Sprague-Dawley rat colitis model assessed as reduction in DNBS-induced increase in MPO levels in colon at 1 mg/kg/day, ig for 6 days simulatneously with 6 days of DNBS-challenge by ELISA; type: functional, organism-based
In short: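 DNBS colitis (15 mg intrarectal in 50% ethanol) was treated by the intragastric route for 6 days from induction (1 mg/kg/day in 1% methylcellulose, or 12.5–50 mg/kg/day in olive oil). Colonic samples (30 mg) were taken adjacent and distal to the necrotic area, homogenized, and assayed for MPO by ELISA. Results are ng MPO per mg tissue, mean ± SEM, n = 10.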

Rattus norvegicus [9] = experiment: Anti-inflammatory activity in DNBS-induced Sprague-Dawley rat colitis model assessed as DNBS-induced IL-1beta levels in colon at 1 mg/kg/day, ig for 6 days simulatneously with 6 days of DNBS-challenge by ELISA (reference value: 22.3 +/- 2.9 ng/mg); type: functional
Rattus norvegicus [10] = experiment: Anti-inflammatory activity in DNBS-induced Sprague-Dawley rat colitis model assessed as DNBS-induced TNFalpha levels in colon at 1 mg/kg/day, ig for 6 days simulatneously with 6 days of DNBS-challenge by ELISA (reference value: 5.9 +/- 0.6 pg/mg); type: functional
Rattus norvegicus [11] = experiment: Toxicity in Sprague-Dawley rat assessed as body weight loss at 1 mg/kg/day, ig; type: organism-based; settings: in vivo, po
In short: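 Rats received intrarectal DNBS (15 mg in 0.25 mL 50% ethanol) or none. Dosing was intragastric for 6 days from induction: compound 12.5–50 mg/kg/day in 0.2 mL olive oil, or dexamethasone 1 mg/kg/day in 0.2 mL 1% methylcellulose. Body weight change was recorded at end; n = 10, mean ± SEM.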

SMILES: C[C@@H]1C[C@H]2[C@@H]3CCC4=CC(=O)C=C[C@]4(C)[C@@]3(F)[C@@H](O)C[C@]2(C)[C@@]1(O)C(=O)CO [DEXAMETHASONE]
- inhibition [1]: Active
- inhibition [2]: Active
- inhibition [3]: inactive
- inhibition [4]: inactive
- Activity (Rattus norvegicus [5]): inactive
- Activity (Rattus norvegicus [6]): 1.6%
- Activity_index (Rattus norvegicus [7]): 2
- Activity (Rattus norvegicus [8]): Active
- Activity (Rattus norvegicus [9]): 6.7 ng/mg
- Activity (Rattus norvegicus [10]): 2.2 pg/mg
- Activity (Rattus norvegicus [11]): Toxic
